The results in this text go back to ChEMBL document CHEMBL1123394, “Systematic synthesis and biological evaluation of alpha- and beta-D-xylofuranosyl nucleosides of the five naturally occurring bases in nucleic acids and related analogues” (J Med Chem, 1986).

Converted amounts (≈) assume the structure as drawn.

Data set [1] in a line: Concentration required to reduce protein synthesis in primary rabbit kidney cells usingi [3H2-4,5]leucine incorporation. It counts as functional. As to conditions: Oryctolagus cuniculus, read-out: ID50 (the source's name). An outline of the steps: (§1)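 Primary rabbit kidney cells with compounds in growth medium at 100, 10, or 1 μg/mL or less. Cell number and incorporation of [3H-methyl]dThd (DNA), [3H-5]Urd (RNA) or [3H2-4,5]leucine (protein) measured. ID50 taken as the dose giving 50% reduction in cell number or in DNA, RNA or protein synthesis.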

Data set [2] can be described thus: Concentration required to reduce RNA synthesis in primary rabbit kidney cells using [3H-5]-Urd incorporation. Format: functional. As to conditions: Oryctolagus cuniculus, read-out: ID50 (the source's name). The gist of the method: as §1
A short description of data set [3]: Concentration required to reduce DNA synthesis in primary rabbit kidney cells using [3H-Methyl]-dThd incorporation. Format: functional. The note with it: Oryctolagus cuniculus, read-out: ID50 (the source's name). An outline of the steps:
as §1

The nature of data set [4]: Dose required to reduce primary rabbit kidney cell growth. The note with it: Oryctolagus cuniculus, read-out: ID50 (the source's name). Format: functional. The gist of the method:
as §1

The subject of data set [5] is Mus musculus. The experiment in a line: Toxicity of compound against mice was determined at a concentration of 250 mg/kg. Set-up: dose 250 mg/kg. As to conditions: in vivo. Format: organism-based. The gist of the method: (§2)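 Swiss mice (20-24 g) received a single intraperitoneal dose of 100-2,000 mg/kg. Compound was suspended in distilled water containing 0.2 g Tween 80 and 0.2 g (carboxymethyl)cellulose per 100 mL. Mice were followed for 14 days for acute toxicity.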

The subject of data set [6] is Mus musculus. Kind of data set: Toxicity of compound against mice was determined at a concentration of 750 mg/kg. Format: organism-based. The arrangement: dose 750 mg/kg. The note with it: in vivo. An outline of the steps:
as §2

For data set [7], the system named is Mus musculus. Kind of data set: Toxicity of compound against mice was determined at a concentration of 100 mg/kg. Format: organism-based. Set-up: dose 100 mg/kg. The note with it: in vivo. An outline of the steps: as §2
Data set [8] deals with WI-38. The experiment in a line: Concentration required for microscopically detectable alteration of the normal cell morphology in Wi-38 cells. Format: functional. As to conditions: Homo sapiens. An outline of the steps: (§3)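 Host-cell morphology inspected microscopically for detectable alteration, with compounds in growth medium at up to 200 or 400 μg/mL.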
In data set [9] the test system is Vero. The experiment in a line: Antiviral activity was measured against Parainfluenza virus-3 in african green monkey kidney (Vero B) cells. Format: functional. As to conditions: Chlorocebus sabaeus. The gist of the method:
(§4)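 Inhibition of virus-induced cytopathogenicity scored in cell culture monolayers. Test compounds dissolved in growth medium at 100, 10, or 1 μg/mL or less.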

Data set [10] relates to HeLa. The experiment in a line: Antiviral activity was measured against Coxsackie virus B4 in HeLa cells. It counts as functional. The note with it: Homo sapiens. An outline of the steps: (§5)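 Inhibition of virus-induced cytopathogenicity in cell culture. Compounds were dissolved in growth medium at 100, 10 or 1 μg/mL or less.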
Data set [11] can be described thus: Antiviral activity was measured against vesicular stomatitis virus in rabbit kidney cells. The note with it: Oryctolagus cuniculus. Format: functional. An outline of the steps:
as §5

In data set [12] the test system is Vero. Kind of data set: Antiviral activity was measured against forest virus in african green monkey kidney (Vero B) cells. Format: functional. The note with it: Chlorocebus sabaeus. An outline of the steps:
as §4

The subject of data set [13] is Vero. The experiment in a line: Concentration required for microscopically detectable alteration of the normal cell morphology in Vero B cells. Format: functional. The note with it: Chlorocebus sabaeus. An outline of the steps: as §3
The nature of data set [14]: Antiviral activity was measured against vaccinia virus in rabbit kidney cells. Format: functional. The note with it: Oryctolagus cuniculus. The gist of the method:
as §5

A short description of data set [15]: Antiviral activity was measured against Herpes simplex virus (HSV-1 KOS) in rabbit kidney cells. It counts as functional. The note with it: Oryctolagus cuniculus. The gist of the method:
as §5

In data set [16] the test system is Vero. Kind of data set: Antiviral activity was measured against Coxsackie virus B4 in african green monkey kidney (Vero B) cells. Format: functional. The note with it: Chlorocebus sabaeus. An outline of the steps: as §4
The nature of data set [17]: Antiviral activity was measured against Herpes simplex virus (HSV-2 G) in rabbit kidney cells. It counts as functional. The note with it: Oryctolagus cuniculus. The gist of the method:
as §4

Data set [18] deals with Vero. Kind of data set: Antiviral activity was measured against Reo virus-1 in african green monkey kidney (Vero B) cells. It counts as functional. The note with it: Chlorocebus sabaeus. An outline of the steps:
as §4

Data set [19] has as its system WI-38. Kind of data set: Antiviral activity was measured against Rhino virus-1A in human diploid (WI-38) cells. It counts as functional. An outline of the steps:
as §4

Data set [20] deals with HeLa. The experiment in a line: Concentration required for microscopically detectable alteration of the normal cell morphology in HeLa cells. As to conditions: Homo sapiens. Format: functional. An outline of the steps: as §3
Data set [21] in a line: Concentration required for microscopically detectable alteration of the normal cell morphology in PRK cells. It counts as functional. As to conditions: Oryctolagus cuniculus. The gist of the method:
as §3

The subject of data set [22] is HeLa. The experiment in a line: Antiviral activity was measured against vesicular stomatitis virus in HeLa cells. The note with it: Homo sapiens. It counts as functional. An outline of the steps: as §5
The subject of data set [23] is Vero. The experiment in a line: Antiviral activity was measured against Sindbis virus in african green monkey kidney (Vero B) cells. Format: functional. The note with it: Chlorocebus sabaeus. The gist of the method: as §4
In data set [24] the test system is WI-38. Kind of data set: Antiviral activity was measured against Rhino virus-9 in human diploid (WI-38) cells. It counts as functional. The gist of the method:
as §4

Turning to `Nc1ccn([C@@H]2O[C@H](CO)[C@@H](O)[C@@H]2O)c(=O)n1` [CYTARABINE], the IC50 in data set [1] was over 200 µg/mL; in data set [2] it was 0.03 µg/mL (≈ 0.123 µM); in data set [3] it was 0.05 µg/mL (≈ 0.206 µM); in [4], 0.04 µg/mL (≈ 0.164 µM).
For `Nc1nc2c(ncn2[C@@H]2O[C@H](CO)[C@H](O)[C@H]2O)c(=O)[nH]1`, the No. of dead mice came out at 5 in the data set with Mus musculus [5], 8 in the data set with Mus musculus [6] and 2 with Mus musculus [7].
Consider `Nc1ncnc2c1ncn2C[C@H](O)CO` [(S)-DHPA], for which the MCC in the data set on WI-38 [8] was over 400 µg/mL; in the data set on Vero [9], over 400 µg/mL; in the data set on HeLa [10], over 400 µg/mL; in [11], 20 µg/mL; with Vero [12], over 400 µg/mL; with Vero [13], over 400 µg/mL. The MCC is 20 µg/mL in [14]; over 400 µg/mL in data set [15]; 100 µg/mL in the data set on Vero [16]; over 400 µg/mL in [17]; 100 µg/mL in the data set with Vero [18]; 150 µg/mL with WI-38 [19]. In addition, the MCC with HeLa [20] was over 400 µg/mL; in data set [21], over 400 µg/mL; in the data set with HeLa [22] it was 70 µg/mL; with Vero [23] it was over 400 µg/mL; with WI-38 [24], over 400 µg/mL.
Turning to `NC(=O)c1ncn([C@H]2O[C@H](CO)[C@H](O)[C@H]2O)c1N`, the MCC (in the data set with WI-38 [8]; with Vero [9]; in the data set on HeLa [10]; in the data set on Vero [12]; in the data set with Vero [13]; in data set [15]) was over 400 µg/mL throughout. In addition, the MCC with Vero [16] is over 300 µg/mL; in data set [17], over 400 µg/mL; in the data set with Vero [18] it was over 400 µg/mL; in the data set on WI-38 [19], over 400 µg/mL; in the data set with HeLa [20], over 400 µg/mL; in [21], over 400 µg/mL. In addition, the MCC with Vero [23] and in the data set with WI-38 [24] was over 400 µg/mL throughout.
Turning to `Nc1ncnc2c1ncn2C1O[C@H](CO)[C@H](O)[C@H]1O` (stereo partly specified), the MCC (with WI-38 [8]; with Vero [9]; in the data set with HeLa [10]; in the data set with Vero [12]; in the data set with Vero [13]; in data set [15]) was over 400 µg/mL throughout. The MCC (in the data set on Vero [16]; in data set [17]; with Vero [18]; in the data set with WI-38 [19]; in the data set on HeLa [20]; in data set [21]) was over 400 µg/mL in each case. In addition, the MCC is over 400 µg/mL with Vero [23] and over 40 µg/mL with WI-38 [24].
As to `Nc1nc(S)c2ncn(C3O[C@H](CO)[C@H](O)[C@H]3O)c2n1` (stereo partly specified), the MCC in the data set on WI-38 [8] is at least 400 µg/mL; with Vero [9] it was over 200 µg/mL; in the data set with HeLa [10], over 200 µg/mL; with Vero [12], over 200 µg/mL; with Vero [13], at least 200 µg/mL; in data set [15], over 400 µg/mL. Besides, the MCC in the data set on Vero [16] is over 200 µg/mL; in [17] it was over 400 µg/mL; in the data set on Vero [18], over 200 µg/mL; in the data set with WI-38 [19], over 200 µg/mL; in the data set on HeLa [20] it was at least 200 µg/mL; in data set [21], over 400 µg/mL. Further, the MCC with Vero [23] and in the data set with WI-38 [24] was over 200 µg/mL in each case.
